Experiment [1] deals with T1, Leishmania donovani [F270L,K430N].
T1 sequence (whole entry): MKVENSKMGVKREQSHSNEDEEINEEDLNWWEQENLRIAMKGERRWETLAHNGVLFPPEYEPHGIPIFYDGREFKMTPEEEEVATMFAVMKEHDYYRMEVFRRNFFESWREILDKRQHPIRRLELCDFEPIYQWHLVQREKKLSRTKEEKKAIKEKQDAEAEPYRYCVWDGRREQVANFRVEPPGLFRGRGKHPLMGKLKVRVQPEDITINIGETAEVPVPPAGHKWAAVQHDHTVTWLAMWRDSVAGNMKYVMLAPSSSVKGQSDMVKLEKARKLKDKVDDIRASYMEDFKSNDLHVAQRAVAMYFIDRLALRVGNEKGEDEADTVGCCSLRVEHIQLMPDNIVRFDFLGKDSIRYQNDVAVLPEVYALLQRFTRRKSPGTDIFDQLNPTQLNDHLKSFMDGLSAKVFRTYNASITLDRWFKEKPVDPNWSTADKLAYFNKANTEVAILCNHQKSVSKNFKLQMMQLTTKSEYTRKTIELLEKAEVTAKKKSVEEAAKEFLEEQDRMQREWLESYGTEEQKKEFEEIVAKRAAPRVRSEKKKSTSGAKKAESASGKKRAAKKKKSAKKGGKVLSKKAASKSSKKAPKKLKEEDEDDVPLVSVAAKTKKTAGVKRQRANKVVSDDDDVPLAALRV
The experiment can be described thus: Inhibition of recombinant drug-resistant Leishmania donovani LdDR50 topoisomerase 1b wild type small subunit and large subunit F270L, K430N mutant-mediated relaxation of supercoiled pBluescript SK(+) DNA at up to 50 uM after 30 mins using ethidium bromide staining. In a few lines:
(§1)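 Reconstituted recombinant enzyme (30 fmol) with 90 fmol supercoiled pBluescript SK(+) DNA (3:1 DNA:enzyme), 30 min at 37°C with DIM (1–50 μM for fully mutant enzyme; 10 μM for single-site mutants); 4% DMSO vehicle control. Products on 1% agarose, ethidium bromide (0.5 μg/ml) stained; supercoiled monomer band quantified.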

The subject of experiment [2] is Leishmania donovani. In words: Inhibition of recombinant Leishmania donovani AG83 topoisomerase 1b-mediated religation of 14-mer/25-mer suicide DNA substrate at 20 uM after […] by PAGE analysis. Put shortly: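 For cleavage, the 5′-32P 14-mer/25-mer suicide substrate (5 nM) was incubated with 0.15 μM reconstituted enzyme at 23°C, with or without 20 μM DIM. Complexes were shifted to 30°C for 2 min. A 300-fold excess of 11-mer acceptor was added for 30, 60 and 120 s. Samples were stopped with 1% SDS, trypsinised, and run on a sequencing gel to read the 23-mer religated product.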

For experiment [3], the system named is T2, DNA topoisomerase type IB small subunit (Leishmania donovani (strain BPK282A1)), E9B7X3 [N184S].
T2 sequence (whole entry): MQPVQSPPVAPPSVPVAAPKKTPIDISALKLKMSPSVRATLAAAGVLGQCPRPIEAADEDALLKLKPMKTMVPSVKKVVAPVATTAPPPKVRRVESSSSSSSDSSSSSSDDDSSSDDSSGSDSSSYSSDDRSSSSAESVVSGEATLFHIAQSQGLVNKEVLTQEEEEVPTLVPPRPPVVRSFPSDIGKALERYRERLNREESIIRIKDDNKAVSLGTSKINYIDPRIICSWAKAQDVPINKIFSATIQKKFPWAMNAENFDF
The experiment can be described thus: Inhibition of recombinant drug-resistant Leishmania donovani LdDR50 topoisomerase 1b small subunit N184S mutant-mediated religation of 14-mer/25-mer suicide DNA substrate at 20 uM […] by PAGE analysis. Put shortly: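 5′-32P-labelled 14-mer annealed to 25-mer suicide substrate (5 nM) cleaved by 0.15 μM reconstituted enzyme at 23°C, ± 20 μM DIM. Complexes moved to 30°C for 2 min; religation started with 300-fold excess 11-mer acceptor for 30, 60, 120 s. Stopped with 1% SDS, trypsin-treated, 23-mer product resolved on sequencing gel.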

The subject of experiment [4] is T3, DNA topoisomerase I (Leishmania donovani (strain BPK282A1)), E9BRC0 [F270L].
T3 sequence (whole entry): T1 sequence (whole entry) with N430K
In words: Effect on recombinant drug-resistant Leishmania donovani LdDR50 topoisomerase 1b large subunit F270L mutant-mediated cleavage of 25-mer duplex oligonucleotide at 20 uM after 30 mins by PAGE analysis. Put shortly: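 5′-32P-labelled 25-mer duplex (10 nM) incubated with reconstituted mutant enzyme (0.2 μM, 20-fold molar excess) and DIM 5–20 μM for 30 min (Methods 37°C; legend 23°C). Stopped with SDS, trypsin-treated, resolved on 12% denaturing polyacrylamide-urea gel; cleaved 12-mer detected by autoradiography.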

The test system of experiment [5] is Leishmania donovani. The experiment can be described thus: Inhibition of recombinant drug-resistant Leishmania donovani LdDR50 topoisomerase 1b large subunit K430N mutant and small subunit N184S mutant-mediated relaxation of supercoiled pBluescript SK(+) DNA at up to 50 uM after 30 mins using ethidium bromide staining. In a few lines: as §1
Experiment [6] has as its system Leishmania donovani. The experiment can be described thus: Inhibition of recombinant drug-resistant Leishmania donovani LdDR50 topoisomerase 1b-mediated relaxation of supercoiled pBluescript SK(+) DNA at up to 50 uM after 30 mins using ethidium bromide staining. In a few lines:
as §1

Molecules are shown by their SMILES. Where a chain is given by its changes, count along the chain named. Active and inactive are the calls of the source. The rule behind the calls is not given here.

In the case of `c1ccc2c(Cc3c[nH]c4ccccc34)c[nH]c2c1` [ARUNDINE], the inhibition entry in experiment [1] and in experiment [6] was “inactive” throughout. The inhibition entry in experiment [2], in experiment [3] and in experiment [5] was “Active” throughout. Besides, in experiment [4], the outcome was inactive.

Source of the values: ChEMBL document CHEMBL1687733, “Topoisomerase I gene mutations at F270 in the large subunit and N184 in the small subunit contribute to the resistance mechanism of the unicellular parasite Leishmania donovani towards 3,3'-diindolylmethane” (Antimicrob Agents Chemother, 2009).
